In the library only some 1.8% were active in any assay of this set; here they are far more common.
ABHD4 inh – ABHD4 (mouse) inhibition, primary FP screen | Q8VD66 | purified mABHD4, FP-Rh probe fluorescence polarization | inhibition, % at 8.92 µM | 370,000 compounds, 0.54% hits | AID 720543;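 active means inhibition exceeding the mean over every tested compound plus 3 SD, cut at about 30% in these data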;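 further: 0% = plate median of compound wells and 100% = S159A mutant with DMSO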
Target sequence (Q8VD66 whole entry, looked up): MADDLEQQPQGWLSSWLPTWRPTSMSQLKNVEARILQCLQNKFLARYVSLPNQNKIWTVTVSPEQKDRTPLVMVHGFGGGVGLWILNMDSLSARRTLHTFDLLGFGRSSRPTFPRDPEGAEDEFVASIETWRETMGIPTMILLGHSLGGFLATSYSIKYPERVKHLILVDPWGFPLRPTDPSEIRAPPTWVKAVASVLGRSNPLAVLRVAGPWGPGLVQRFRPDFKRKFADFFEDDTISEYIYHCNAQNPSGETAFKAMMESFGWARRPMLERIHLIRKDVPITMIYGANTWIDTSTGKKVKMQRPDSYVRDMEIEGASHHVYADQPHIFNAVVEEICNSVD
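Assay system: mouse ABHD4 enzyme, wild type / Also added: fluorescent activity-based probe FP-Rh / Doses: single nominal dose of 8.92 µM, 0.89% DMSO final / Timing: 45 min compound pre-incubation plus 60 min probe step, 25 °C / Signal: FP readout, ex 525 nm / em 598 nm / Control set: S159A mutant/DMSO as 100%, compound-well median as 0%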
HTRA1 inhibitor – blocks human HTRA1 serine peptidase; AID 504803; recombinant HTRA1, FP-rhodamine activity-based probe, fluorescence polarization; inhibition, % at 5.96 µM; 340,000 compounds, 0.5% hits; in the data active means inhibition above about 36%;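 further: 0% = enzyme with DMSO and 100% = wells lacking enzyme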
SIAE inh – human SIAE inhibition, primary screen; Q9HAT2; SIAE FP-Rh probe binding, fluorescence polarization; inhibition, % at 9.66 µM; 370,000 compounds, 0.69% hits;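 active means inhibition above a cutoff: mean of compounds within the control limits plus 3 SD of those, cut at about 17% in these data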;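 further: 0% = plate median of compound wells and 100% = probe without SIAE protein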
ARNT-TACC3 inh – disruptors of human ARNT/TACC3 interaction; AID 623870; 390,000 compounds, 0.66% hits; AlphaScreen His-ARNT PAS-B/GST-TACC3 binding, luminescence; TACC3 fragment carries E629A point mutation; Q9Y6A5; inhibition, % at 9.99 µM;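 active means mean inhibition of replicates at least 50% and at least half of replicates each reaching 50%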;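 further: 0% = complete ARNT plus TACC3 wells and 100% = ARNT alone without TACC3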
TCR-CD3 inh – blocks the human TCR-CD3 interaction. TAMRA-labeled TCR probe fluorescence, biochemical. inhibition, % at 9.4 µM. 360,000 compounds, 0.37% hits. AID 651800; in the data active means inhibition above about 19%;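 further: recombinant mutant TCR 2C K166C tagged with TAMRA read by polarization; 0% = receptor in buffer alone and 100% = receptor with positive control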
ABHD4 confirm – confirmation of mouse ABHD4 inhibitors | shares compounds with ABHD4 inh | purified mABHD4, FP-Rh probe fluorescence polarization | inhibition, % at 8.92 µM | 1,800 compounds, 55% hits;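 active means mean inhibition across replicates above the hit cutoff set in the primary screen, cut at about 30% in these data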;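 further: 0% = wild-type ABHD4 with DMSO and 100% = catalytically dead S159A mutant with DMSO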
* = called active by the depositor; / = not tested or not shown.

SMILES	ABHD4 inh	HTRA1 inhibitor	SIAE inh	ARNT-TACC3 inh	TCR-CD3 inh	ABHD4 confirm
CN1CC=C2C(C#N)=C(N)C(C#N)(C#N)[C@H](c3cccc(Cl)c3)C2C1 (some centres not stated)	31.1*	22.2	7.8	-7.3	4.5	-2.4
CCN(/C=N/c1sc2c(c1C#N)CCCCC2)CC	32.3*	0.4	2.0	17.2	1.4	35.0*
C[C@H]1CN([C@@H](C)CO)S(=O)(=O)c2ccc(-c3cccnc3)cc2O[C@@H]1CN(C)Cc1cncnc1	/	/	/	1.0	/	/
CN(C)c1ccc(N=Nc2ccccc2C(=O)OCC(=O)NCC2CCCCC2)cc1	42.1*	31.2	12.7	9.1	0.0	40.3*
C[C@@H]1CN([C@@H](C)CO)C(=O)c2cc(NC(=O)Nc3ccccc3)ccc2O[C@@H]1CN(C)Cc1ccc2c(c1)OCO2	/	/	/	4.1	/	/
CO[C@@H]1CN(C)C(=O)c2cc(NS(=O)(=O)c3ccccc3C)ccc2OC[C@H](C)NC[C@@H]1C	/	/	/	-8.6	/	/
O=c1[nH]n2c(=O)c3c([nH]c2c1N=Nc1cccc(C(F)(F)F)c1)CCCC3	59.0*	35.7	-10.2	26.5	-0.6	66.5*
CCOc1ccc(/C=C2\SC(=S)N(Nc3ccccc3)C2=O)cc1OC	9.6	-11.1	8.1	/	1.2	/
C[C@@H]1CN([C@@H](C)CO)C(=O)c2cc(N(C)C)ccc2O[C@H]1CN(C)S(=O)(=O)c1cn(C)cn1	/	/	/	-2.8	/	/
COc1ccc2ccccc2c1/C=N/Nc1ccc(Cl)c(C(=O)O)c1	36.7*	6.8	14.3	0.1	9.8	52.1*
COc1ccc(CCNC(=O)c2ccccc2NS(=O)(=O)c2cc(C(=O)O)ccc2OC)cc1	33.3*	-4.3	-13.7	0.1	-5.3	23.8
COc1ccccc1CNc1nc(NCCOc2ccccc2Cl)c2sccc2n1	30.6*	/	10.3	/	-0.3	69.2*
CCOC(=O)c1c(/N=C/c2cccc([N+](=O)[O-])c2O)sc(C)c1C	32.5*	25.0	13.7	5.7	6.6	15.8
CN1c2ccccc2Sc2cc(N)ccc21	36.9*	23.3	9.0	-20.7	0.6	62.8*
CO[C@H]1CN(C)C(=O)c2cc(NS(=O)(=O)c3cn(C)cn3)ccc2OC[C@H](C)N(CC2CC2)C[C@H]1C	/	/	/	-7.2	/	/
C[C@@H]1CN([C@@H](C)CO)C(=O)c2cc(C3=CCCC3)cnc2O[C@@H]1CN(C)C(=O)CN1CCOCC1	/	/	/	-4.6	/	/
O=C(O)c1cc(N/N=C/c2ccc(-c3ccccc3)cc2)ccc1Cl	11.1	10.9	-1.9	3.1	5.0	/
S=c1[nH]nc(-c2c[nH]c3ccccc23)o1	-0.5	-4.2	3.4	-4.9	8.9	/
COc1ccc(C(=O)Nc2cc3c(cc2C(=O)O)OCCCO3)c(OC)c1	34.9*	-16.0	-29.9	-5.3	4.7	55.0*
Cc1ccccc1NC1=C/C(=N\S(=O)(=O)c2ccc(C(=O)O)cc2)c2ccccc2C1=O	63.3*	26.2	3.7	31.0	4.2	65.3*
O=C(Cc1ccc([N+](=O)[O-])cc1)N1CCN(c2ccc([N+](=O)[O-])cc2)CC1	-0.4	-5.9	-1.4	0.6	-1.4	/
CC(C)n1cnc2c(NCc3ccccc3)cc(Cc3ccc(F)cc3)cc21	30.7*	10.6	7.1	/	3.9	21.3
CCOc1cc(NCc2ccccc2)c2ncn(C(C)C)c2c1	20.0	10.5	2.7	14.8	1.0	/
O=C(O)c1ccccc1Nc1cccc(OCc2ccc3ccccc3n2)c1	36.3*	-3.3	11.3	0.9	3.9	33.3*
COc1cc(/C=N/NC(=O)[C@H](Cc2c[nH]c3ccccc23)NC(=O)OCC(C)C)cc([N+](=O)[O-])c1O	41.5*	15.9	33.5*	30.4	6.3	49.1*
CC=Cc1ccc2n(c1=O)C[C@H]1[C@H](CO)[C@@H](C(=O)NCCc3cn(C)cn3)[C@@H]2N1C(=O)C1CC1 (mixture of isomers)	/	/	/	15.0	/	/
Nc1[nH]n(-c2ccccc2)c(=O)c1N=Nc1ccc2c(c1)OCCO2	30.4*	28.4	8.6	35.3	5.9	28.5
COC(=O)[C@@H](NCc1ccc(B(O)O)cc1)C(C)C	48.2*	-3.1	-5.5	-5.8	3.7	35.9*
Cc1ccc(NC(=O)CSc2nnc3c(n2)[nH]c2ccccc23)cc1	-1.2	-4.2	5.0	0.2	3.7	/
O=C(O)c1cc(N/N=C/C=C/c2ccccc2[N+](=O)[O-])ccc1Cl	30.1*	10.2	3.9	14.3	0.5	35.8*
